IC50, Activity and inhibition data for twelve compounds are collected here from ChEMBL document CHEMBL1155530, “Identification of aryl 2-aminoimidazoles as biofilm inhibitors in Gram-negative bacteria” (Bioorg Med Chem Lett, 2010).

Calls of active or inactive are those of the source. The rule behind the calls is not given here.

Series [1] concerns Escherichia coli. Kind of series: Inhibition of Escherichia coli biofilm formation after 24 hrs by crystal violet reporter assay. It counts as functional, organism-based. A digest of the protocol:
(§1)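 Biofilm formation measured by crystal violet reporter assay. Each compound was first screened at 100 µM. Compounds giving >95% inhibition then went to dose-response studies to derive IC50. Values are means of three or more experiments.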

The test system of series [2] is Pseudomonas aeruginosa. Briefly: Dispersion of Pseudomonas aeruginosa PA14 established biofilm at 100 uM after 24 hrs by crystal violet reporter assay. Type of series: functional, organism-based. (Reporter assays use an easily measured gene product as a stand-in for the process of interest.)
Series [3] deals with Pseudomonas aeruginosa. Kind of series: Inhibition of Pseudomonas aeruginosa PA14 biofilm formation after 24 hrs by crystal violet reporter assay. Type of series: functional, organism-based. Particulars: PA14, 24 h. A digest of the protocol: as §1
In series [4] the test system is Escherichia coli. Kind of series: Dispersion of Escherichia coli established biofilm at 50 uM after 24 hrs by crystal violet reporter assay. It counts as functional.
The subject of series [5] is Escherichia coli. Briefly: Toxicity in Escherichia coli assessed as inhibition of planktonic growth at IC50 concentration measured up to 24 hrs. Type of series: organism-based. The note with it: in vivo.
Series [6] concerns Acinetobacter baumannii. Kind of series: Dispersion of Acinetobacter baumannii established biofilm at 100 uM after 24 hrs by crystal violet reporter assay. Type of series: functional.
For series [7], the system named is Acinetobacter baumannii. Kind of series: Inhibition of Acinetobacter baumannii biofilm formation after 24 hrs by crystal violet reporter assay. Type of series: functional, organism-based. A digest of the protocol: as §1
For series [8], the system named is Pseudomonas aeruginosa. Briefly: Inhibition of Pseudomonas aeruginosa PA14 biofilm formation at 100 uM after 24 hrs by crystal violet reporter assay. Type of series: functional. The note with it: PA14, 24 h. A digest of the protocol:
as §1

The subject of series [9] is Escherichia coli. Briefly: Inhibition of Escherichia coli biofilm formation at 100 uM after 24 hrs by crystal violet reporter assay. Type of series: functional. A digest of the protocol:
as §1

For series [10], the system named is Acinetobacter baumannii. Kind of series: Inhibition of Acinetobacter baumannii biofilm formation at 100 uM after 24 hrs by crystal violet reporter assay. Type of series: functional. Put shortly: as §1

For orientation: IC50 means the concentration at which inhibition is half-maximal. For orientation: inhibition means the drop in the measured response relative to a control, in per cent. A lower inhibition goes with a weak effect.

In the series on Escherichia coli [1], `CCCCCc1ccc(C(=O)Nc2cccc(-c3cnc(N)[nH]3)c2)cc1` had an IC50 of 16.5 µM. Moreover, the outcome in the series with Pseudomonas aeruginosa [2] was inactive.
Turning to `CCCCCCC(=O)Nc1ccc(-c2cnc(N)[nH]2)cc1`, the result with Pseudomonas aeruginosa [2] was inactive. Further, inhibition in the series on Pseudomonas aeruginosa [3] was half-maximal at 16.8 µM (IC50).
In the series on Escherichia coli [1], `Cl.Nc1ncc(-c2ccc(NC(=O)/C=C/c3ccccc3)cc2)[nH]1` returned an IC50 of 16.3 µM. The same compound gave an Activity in the series on Escherichia coli [4] of 67%. In the series with Pseudomonas aeruginosa [2], the outcome was inactive.
Take `Cl.Nc1ncc(-c2ccc(NC(=O)c3cc(F)cc(F)c3)cc2)[nH]1`: the Activity result with Escherichia coli [5] is “Non-toxic”; with Escherichia coli [4], 51%. For the same compound, the IC50 in the series with Escherichia coli [1] amounted to 5.2 µM; in the series with Pseudomonas aeruginosa [3], 27.6 µM. In the series on Pseudomonas aeruginosa [2], the outcome was inactive.
On to `CCCCCCCCCC(=O)Nc1ccccc1-c1cnc(N)[nH]1.Cl`, for which, in the series with Pseudomonas aeruginosa [2], the result was inactive. Further, the Activity in the series on Acinetobacter baumannii [6] is recorded as 40%. In the series with Acinetobacter baumannii [7], this compound registered a half-inhibitory concentration (IC50) of 43 µM.
As for `CCCCCCC(=O)Nc1cccc(-c2cnc(N)[nH]2)c1`, the outcome in the series on Pseudomonas aeruginosa [2] was inactive. In the series with Pseudomonas aeruginosa [3], this compound showed an IC50 of 39.4 µM.
In the series on Escherichia coli [1], `Nc1ncc(-c2cccc(NC(=O)CCC3CCCC3)c2)[nH]1` came in with an IC50 of 47 µM. The outcome in the series with Pseudomonas aeruginosa [2] was inactive.
As to `Nc1ncc(-c2ccccc2NC(=O)c2cc(F)cc(F)c2)[nH]1`, the result in the series with Pseudomonas aeruginosa [2] was inactive. Further, the inhibition at 100 µM with Pseudomonas aeruginosa [8] and in the series with Escherichia coli [9] was below 5% throughout.
In the series on Escherichia coli [1], `CCCCCc1ccc(C(=O)Nc2ccc(-c3cnc(N)[nH]3)cc2)cc1` came in with a half-inhibitory concentration (IC50) of 39.4 µM. For the same compound, in the series with Pseudomonas aeruginosa [2], the result was inactive.
Turning to `Nc1ncc(-c2cccc(NC(=O)c3cc(F)cc(F)c3)c2)[nH]1`, the result in the series on Pseudomonas aeruginosa [2] was inactive. Besides, the results for the inhibition at 100 µM in the series on Pseudomonas aeruginosa [8] and in the series with Escherichia coli [9] were below 5% and 64%, respectively.
`Nc1ncc(-c2cccc(NC(=O)C34CC5CC(CC(C5)C3)C4)c2)[nH]1` gave a half-inhibitory concentration (IC50) with Escherichia coli [1] of 43.4 µM. In addition, the result in the series with Pseudomonas aeruginosa [2] was inactive.
With `Nc1ncc(-c2ccc(-n3cc(-c4cc(F)cc(F)c4)nn3)cc2)[nH]1`, the inhibition at 100 µM with Acinetobacter baumannii [10] was 21%; in the series on Pseudomonas aeruginosa [8], below 5%; in the series with Escherichia coli [9] it was 35%.
